Rtt109 Vps75 – inhibitors of C. albicans Rtt109/Vps75 HAT, primary screen, biochemical, ThioGlo CoA-SH fluorescence, plate reader; Histone acetyltransferase RTT109 (Candida albicans (strain SC5314 / ATCC MYA-2876)), …; purified Rtt109/Vps75, 4 h; inhibition, % at 34.9 µM; 330,000 compounds, 0.16% hits;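 active means inhibition of at least 50% in every replicate; inconclusive means best replicate reaches 50% inhibition but some replicates fall short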
UCH37 inh – inhibitors of human UCH37 deubiquitinase, primary screen, biochemical, Ub-AMC cleavage, fluorescence; Ubiquitin carboxyl-terminal hydrolase isozyme L5 (Homo sapiens), Q9Y5K5; purified proteasome/UCH37; inhibition, % (test concentration not listed); 330,000 compounds, 0.33% hits; AID 588478, 2011;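 active means mean inhibition over replicate wells above about 20%, limit read from the data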;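 further: 0% = compound-free wells with enzyme and 100% = wells lacking proteasome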
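Material: Human UCH37 enzyme supplied as purified proteasome complex | Schedule: 30 min compound-proteasome preincubation then 25 min substrate reaction, room temperature | Detection: AMC fluorescence from Ub-AMC cleavage, excitation 355 nm, emission 460 nm | Benchmarks: Wells without proteasome as full block, compound-free enzyme plus substrate as uninhibited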
ALR H2O2 inh – inhibitors of human ALR sulfhydryl oxidase, primary screen, biochemical, H2O2 detection, HRP-luminol luminescence, single point; purified ALR, DTT oxidation; AID 485317, 2010; 290,000 compounds, 3.8% hits; FAD-linked sulfhydryl oxidase ALR (Homo sapiens), P55789; inhibition, % (no concentration beside the values);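 active means mean replicate inhibition above about 79%, with every replicate also reaching it, limit read from the data; inconclusive means only one of the two criteria met; inactive means mean below limit and not every replicate reaching it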
M18AAP inhibitor – PfM18AAP inhibitors, malaria aminopeptidase, primary screen, biochemical, QFRET, recombinant enzyme. inhibition, % at 7.35 µM. 290,000 compounds, 1.2% hits. H-Glu-NHMec fluorogenic cleavage;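 active means inhibition above the campaign mean inhibition over all tested compounds plus 3 SD, cut at about 28% in these data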;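 further: 0% = plate median of test compound wells and 100% = 2 mM ZnCl2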
HDAC3 inhib – HDAC3 deacetylase inhibitors, primary screen, biochemical, fluorescence, cell-free homogeneous; recombinant HDAC3, fluorogenic peptide/trypsin coupled; inhibition, % at 8.3 µM; Histone deacetylase 3 (Homo sapiens), O15379; 320,000 compounds, 0.15% hits; in the data active means inhibition above about 26%, passing the limit was not always enough; inconclusive means no clear call, values can overlap the other calls
FAS-TE inh – FAS thioesterase domain inhibitors, primary screen, biochemical, fluorescence intensity, uHTS; Fatty acid synthase (Homo sapiens), P49327; recombinant FAS-TE, OMFH fluorogenic substrate, fluorescence endpoint; inhibition, % at 15 µM; 360,000 compounds, 0.67% hits; AID 602261, 2012;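 active means compounds whose normalised, plate-corrected inhibition of enzyme fluorescence in the single-dose primary screen is 50% or more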;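 further: 0% = DMSO with enzyme and 100% = substrate without enzyme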
Active calls of the source: *; u = inconclusive; x = not tested or not shown. This is a sample that favours compounds with a hit; in the whole collection about 4.6% have one here.

SMILES	Rtt109 Vps75	UCH37 inh	ALR H2O2 inh	M18AAP inhibitor	HDAC3 inhib	FAS-TE inh
O=C(Nc1nnc(Cc2ccccc2)s1)c1ccco1	-4	1	-10	-8	1	-7
CN(C)c1ccc(/C=C(/NC(=O)c2ccccc2)C(=O)NN=Cc2ccc([N+](=O)[O-])c(O)c2)cc1	x	20*	x	x	x	x
Nc1ccc2c(c1)OCCOCCOCCOCCOCCO2	9	5	98*	10	0	-3
O=C(CN1CCN(Cc2ccccc2Cl)CC1)NN=C/C=C\c1ccccc1[N+](=O)[O-]	x	5	x	x	x	x
CCOC(=O)c1oc2cc(O)ccc2c(=O)c1-c1csc(C)n1	11	2	-5	4	2	-6
Cn1cccc1C(=O)OCc1csc(-c2ccccc2)n1	-4	0	96*	0	-2	11
Cc1cc(C)nc(SCC(=O)Nc2ccc(N3CCOCC3)cc2)n1	1	6	98*	8	-4	-8
CCCCC(=O)NN=Cc1ccc(Sc2cccc3cccnc23)o1	x	1	x	x	x	x
Cc1ccc(S(=O)(=O)c2cc3c(=O)n4ccccc4nc3n(C)c2=N)cc1C	-3	-41	-3	0	-11	42
CCC(C)Nc1nc(-c2ccc3c(c2)NC(=O)CO3)cs1 (centres undefined)	-2	-2	98*	-2	14	-3
Cc1cccc(C(=O)NN=Cc2ccc[nH]2)c1	x	7	x	x	x	x
NC(=S)NN=Cc1ccc2c(c1)OCCO2	x	5	x	x	x	x
CC1N(C)c2cc(NC(=O)c3ccco3)c(P(=O)(Nc3ccc([N+](=O)[O-])cc3)N3CCOCC3)cc2C1(C)C (centres undefined)	15	3	-34	3	u	22
CCCC(=O)n1nc(-c2cccnc2)nc1NCc1ccc(OC)cc1	15	-1	x	-2	x	22
CN=c1scc(-c2ccccc2F)n1N=C(C)c1cccnc1	x	7	x	x	x	x
Cc1c(NC(=O)CSc2nc3ccccc3s2)c(=O)n(-c2ccccc2)n1C	18	0	99*	-9	-9	-7
CN(C)/C=C/C(=O)c1ccccc1	14	14	x	-4	4	-10
CCN(CC)c1ccc(NC(=O)c2c(C)noc2C)cc1	-8	2	98*	-13	-3	-2
O=C1OC(c2ccc(Cl)cc2)/C(=C(/O)c2ccccc2)C1=O (centres undefined)	-1	4	97*	11	9	0
O=C(O)c1ccc(NN=Cc2cn(Cc3ccc(F)cc3)c3ccccc23)cc1	x	-74	x	x	x	x
Cc1ccc(NC(=O)COc2ccc(C=NNC(=O)c3cccnc3)cc2)cc1C	x	-58	x	x	x	x
Cc1c(C(=O)c2ccc(N(C)C)cc2)c2ccccn2c1CCC#N	2	0	98*	18	8	-5
O=C(CON=Cc1ccc(Cl)cc1Cl)NNC(=O)c1ccc(Cl)cc1Cl	x	-1	x	x	x	x
Cc1[nH][nH]c(=O)c1C(c1ccc(O)c([N+](=O)[O-])c1)c1c(C)[nH][nH]c1=O	3	7	8	31*	3	-5
COc1ccccc1N1CCN(C(=O)c2cc(C(C)(C)C)oc2C)CC1	17	3	2	29*	-2	4
SMILES	Rtt109 Vps75	UCH37 inh	ALR H2O2 inh	M18AAP inhibitor	HDAC3 inhib	FAS-TE inh
CN(C)Cc1c(C(=O)NN=Cc2ccccc2OCc2c(F)cccc2Cl)nnn1-c1nonc1N	x	-3	x	x	x	x
COc1ccccc1N1CCN(CCc2n[nH]c(=S)n2-c2ccccc2)CC1	4	6	97*	9	11	-3
COC(=O)c1sccc1NN=C(C)c1ccc(F)c(Cl)c1	x	-12	x	x	x	x
CCOC(=O)c1cc(NCc2cccs2)ccc1N1CCOCC1	-1	-7	99*	6	4	-3
Cc1ccc(NC(=S)NCCCN2CCOCC2)cc1C	-1	2	98*	-2	-1	-5
CC(C)(C)C(=O)NC(=S)Nc1ccccc1N1CCCC1	x	4	98*	18	6	16
CNC(=S)NNC(=O)Cc1ccc(OC)cc1	2	2	43	15	-2	-6
COc1ccccc1CNC(=O)CC(C)=NNC(=O)Cc1ccc(OC)c(OC)c1	x	1	x	x	x	x
Cc1onc(C(=O)Nc2sc3c(c2C#N)CCCC3)c1[N+](=O)[O-]	3	10	90*	26	3	-8
CCc1nnc(NC(=O)CSc2nc3[nH]ncc3c(=O)[nH]2)s1	1	0	-6	31*	-2	-5
CN(C)c1ccc(C=NNC(=O)CCCCCNC(=O)c2ccccc2)cc1	x	-90	x	x	x	x
S=c1[nH]nc(-c2ccco2)n1/N=C/c1cccc(Cl)c1Cl	0	x	96*	15	-1	15
COc1cccc(C=Nn2cncn2)c1OCC#N	x	-8	x	x	x	x
COc1ccc(C=NNC(=O)c2cccnc2)cc1CN1CCc2ccccc2C1	x	5	x	x	x	x
COc1cc(NCc2ccccc2)c2ncn(C(C)C)c2c1	9	2	98*	x	2	-2
S=c1nc(-c2csc3c2CCCC3)[nH][nH]1	21	-1	99*	6	17	-8
CCOc1ccc(-c2c(C(=O)NN=Cc3cccnc3)nnn2-c2nonc2N)cc1	x	4	x	x	x	x
CCn1c(O)c(N=Nc2ccc(Cl)c(C(=O)O)c2)c2ccccc21	20	20*	19	-14	7	-1
Cc1[nH]c2ccccc2c1C=NNC(=O)c1cc(C(C)C)[nH]n1	x	9	x	x	x	x
Fc1ccc(NN=C2CCSc3sccc32)c(F)c1	x	2	x	x	x	x
COc1ccc(-c2nc(SC(CC(=O)NCc3ccccc3)c3ccc(OC)c(OC)c3)n[nH]2)cc1 (centres undefined)	14	3	95*	-5	-2	1
COc1ccc2oc(C)c(C(=O)NN)c2c1	-5	5	85*	25	5	-8
CCCCC[C@@H]1[C@@H]2C(=C(OCC)C[C@@H]3C(=O)N(c4ccccc4)C(=O)[C@H]23)[C@H](c2ccccc2)N1S(=O)(=O)c1ccc(C)cc1	x	x	x	x	x	27
Cc1ccc(C2C(C(=O)c3cc4ccccc4o3)=C(O)C(=O)N2c2cc(C)on2)cc1 (centres undefined)	3	x	98*	9	-12	-1
CC(=NNC(=O)c1cccc(S(=O)(=O)N2CCCC2)c1)c1ccc(C)cc1	x	3	x	x	x	x
COc1ccc(/C=C/C(=O)c2ccoc2)cc1	10	2	6	6	7	-8
COc1ccccc1C(=O)NN=C(C)CC(=O)Nc1ccc2c(c1)OCCO2	x	2	x	x	x	x
CCOC(=O)c1c(-c2ccc(OC)cc2)csc1NC(=O)CCN1CCOCC1	3	x	64	-5	4	13

Assay outcomes deposited in PubChem by several laboratories.
